Measured values reported in ChEMBL document CHEMBL1137515, “Alpha-diaminobutyric acid-linked hairpin polyamides” (Bioorg Med Chem, 2007).

Columns and labels:
[1] = Binding affinity to pMFST2 TAGGTGT match site
Method in brief: (§1)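 DNase I footprinting titrations on the 5′ end-labeled PCR product of the relevant plasmid (pMFST or pMFST2). DNA was equilibrated with polyamide or water (control) for 12–16 h at room temperature before DNase I cleavage. Binding isotherms gave equilibrium association constants (M−1), reported as the mean of three titrations.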

[2] = Binding affinity to pMFST2 TAGGTCT mismatch site A; method in brief: as §1
[3] = Binding affinity to pMFST2 TAGCTGT mismatch site B; method in brief: as §1
[4] = Binding affinity to pMFST5 slipped extended S site
Method in brief: (§2)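 Quantitative DNase I footprinting on the 301 bp 5′ end-labeled PCR product of plasmid pMFST5, using 1 pM to 100 nM polyamide across 11 lanes. DNA was incubated with polyamide or water for 12–16 h at room temperature before DNase I digestion. Equilibrium association constants (M−1) from binding isotherms are the mean of three experiments.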

[5] = Binding affinity to pMFST5 forward hairpin binding M site; method in brief: as §2
[6] = Binding affinity to pMFST5 overlapped extended O site; method in brief: as §2
[7] = Binding affinity to pMFST TAGTGGT match site; method in brief: as §1
[8] = Binding affinity to pMFST TAGTCGT mismatch site B; method in brief: as §1
[9] = Binding affinity to pMFST AACGACT mismatch site A; method in brief: as §1
[10] = Binding affinity to pMFST TAGCACA mismatch site B; method in brief: as §1
[11] = Binding affinity to pMFST ATGGTCA match site; method in brief: as §1
[12] = Binding affinity to pMFST ATATGGT mismatch site A; method in brief: as §1

SMILES: CN(C)CCCNC(=O)CCNC(=O)c1cc(NC(=O)c2cc(NC(=O)c3cc(NC(=O)c4cc(NC(=O)[C@H](N)CCNC(=O)c5nc(NC(=O)c6cc(NC(=O)c7nc(NC(=O)c8nccn8C)cn7C)cn6C)cn5C)cn4C)cn3C)cn2C)cn1C
- Ka [1]: 4.4 10^10/M
- Ka [2]: 1.1 10^10/M
- Ka [3]: 1.1 10^9/M

SMILES: CN(C)CCCNC(=O)CCNC(=O)c1cc(NC(=O)c2cc(NC(=O)c3cc(NC(=O)c4nc(NC(=O)CNC(=O)c5cc(NC(=O)c6cc(NC(=O)c7nc(NC(=O)c8nccn8C)cn7C)cn6C)cn5C)cn4C)cn3C)cn2C)cn1C
- Ka [4]: 1.3 10^9/M
- Ka [5]: 7 10^8/M
- Ka [6]: 5.9 10^8/M

SMILES: CN(C)CCCNC(=O)CCNC(=O)c1cc(NC(=O)c2cc(NC(=O)c3cc(NC(=O)c4cc(NC(=O)[C@@H](CCN)NC(=O)c5nc(NC(=O)c6nc(NC(=O)CCNC(=O)c7nccn7C)cn6C)cn5C)cn4C)cn3C)cn2C)cn1C
- Ka [7]: 8 10^8/M
- Ka [8]: 6.2 10^7/M

SMILES: CN(C)CCCNC(=O)CCNC(=O)c1cc(NC(=O)c2cc(NC(=O)c3cc(NC(=O)c4nc(NC(=O)[C@H](N)CCNC(=O)c5cc(NC(=O)c6cc(NC(=O)c7nc(NC(=O)c8nccn8C)cn7C)cn6C)cn5C)cn4C)cn3C)cn2C)cn1C
- Ka ([9]; in the assay text read “mismatch site C” for “mismatch site A”): 1.8 10^10/M
- Ka [10]: 3.9 10^8/M
- Ka [11]: 4.9 10^10/M

SMILES: CN(C)CCCNC(=O)CCNC(=O)c1cc(NC(=O)c2cc(NC(=O)c3cc(NC(=O)c4cc(NC(=O)[C@@H](CCN)NC(=O)c5nc(NC(=O)c6cc(NC(=O)c7nc(NC(=O)c8nccn8C)cn7C)cn6C)cn5C)cn4C)cn3C)cn2C)cn1C
- Ka [1]: 3 10^8/M
- Ka [2]: 8.5 10^7/M

SMILES: CN(C)CCCNC(=O)CCNC(=O)c1cc(NC(=O)c2cc(NC(=O)c3cc(NC(=O)c4cc(NC(=O)[C@H](N)CCNC(=O)c5nc(NC(=O)c6nc(NC(=O)CCNC(=O)c7nccn7C)cn6C)cn5C)cn4C)cn3C)cn2C)cn1C
- Ka [7]: 4.3 10^10/M
- Ka [12]: 9.9 10^8/M
- Ka [8]: 6.2 10^9/M

SMILES: CN(C)CCCNC(=O)CCNC(=O)c1cc(NC(=O)c2cc(NC(=O)c3cc(NC(=O)c4nc(NC(=O)[C@@H](CCN)NC(=O)c5cc(NC(=O)c6cc(NC(=O)c7nc(NC(=O)c8nccn8C)cn7C)cn6C)cn5C)cn4C)cn3C)cn2C)cn1C
- Ka [9]: 1.5 10^8/M
- Ka [5]: 9.8 10^9/M
- Ka [11]: 4.4 10^9/M
- Ka [6]: 4.7 10^9/M
